# Experimental data as given in paper PMC8204096 (Clinical & Translational Immunology, 2021).
# Read-outs that look alike come from different tables or passages of the source.
# Experiments:
# [1] = tested on: B cells in human whole blood; assay: Anti-IgD-induced B-cell activation; type: cell-based; details: read-out: IC50, B-cell activation in whole blood, stimulated cells
# [2] = tested on: CD19+ B cells from human PBMC; assay: Anti-IgD-induced B-cell activation; type: cell-based; details: read-out: IC50, CD69 induction on B cells
# Summary of the method: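 PBMCs from healthy donors were isolated by density gradient. They were incubated for 30 min with titrating concentrations of test compound or DMSO, then stimulated overnight at 37°C with rabbit F(ab′)2 anti-human IgD (5 μg mL−1). After Fc block and staining for 30 min on ice, the frequency of CD69+ cells among CD19+ B cells was measured by flow cytometry.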
# [3] = tested on: B220+ mouse splenic B cells; assay: Anti-IgM-induced B-cell activation; type: cell-based; details: read-out: IC50, CD69 induction on B cells
# Summary of the method: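 Splenic B cells were bead-isolated from OTII mice and pre-treated with test compound for 30 min at 37°C. They were incubated on ice with biotinylated goat F(ab′)2 anti-mouse IgM (10 μg mL−1, 15 min), then OVA-conjugated anti-biotin (10 min), with compound present throughout. They were co-cultured with dye-labelled CD4+ T cells for 72 h at 37°C. The frequency of CD69+ B220+ B cells was measured by flow cytometry.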
# [4] = tested on: B cells in mouse whole blood; assay: Anti-IgD-induced B-cell activation; type: cell-based; details: read-out: IC50, CD62L downregulation on B cells
# [5] = tested on: CD4+ and CD8+ T cells from human PBMCs; assay: Anti-CD3/anti-CD28-mediated T-cell activation counter-screen; type: cell-based; details: anti-CD3 and anti-CD28 overnight, concentrations up to 10 μM
# Summary of the method: (§1)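 Human PBMCs were pre-treated for 30 min with titrating concentrations of test compound. They were then stimulated overnight at 37°C with soluble anti-CD28 (CD28.2, 5 μg mL−1) and plate-bound anti-CD3 (HIT3a, 0.5 µg mL−1). CD69 on CD4+ and CD8+ T cells and on CD19+ B cells was measured by flow cytometry.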
# [6] = tested on: CD19+ B cells from human PBMCs; assay: Antigen-independent B-cell activation by anti-CD3/anti-CD28-activated T cells; type: cell-based
# Summary of the method: as §1
# purified human B cells = assay: Human B-cell proliferation; type: cell-based; details: 100 nM added at time of activation; TLR9 or anti-IgM/CD40L with IL-4 or IL-21
# Summary of the method: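 Healthy-donor B cells were enriched untouched and labelled with CFSE. Stimuli were CpG ODN 2006, or F(ab′)2 anti-IgM (1 µg mL−1), or anti-IgM/MEGACD40L (1 μg mL−1) with IL-4 or IL-21 (each 20 ng mL−1). Cells were cultured with or without 100 nm test compound in serum-free X-VIVO 10 for 3–5 days, then analysed by flow cytometry.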
# [7] = tested on: mouse splenic B cells and OTII CD4+ T cells; assay: BCR-mediated antigen presentation to T cells; type: cell-based; details: read-out: IC50, BCR-mediated antigen presentation to OVA323-339-specific T cells (T-cell proliferation)
# [8] = tested on: basophils in human whole blood; assay: FcεR-mediated basophil degranulation; type: cell-based; details: read-out: IC50, anti-IgE-mediated basophil degranulation (CD63)
# [9] = tested on: NP-specific IgM antibody titres; assay: NP-Ficoll T cell-independent; type: in vivo; details: mouse, oral BID for 10 days
# [10] = tested on: splenic germinal center B cells; assay: Sheep red blood cell thymus-dependent immunisation model; type: in vivo; details: mouse, 8 days BID, all doses tested
# Summary of the method: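 Mice were dosed orally BID at 10 mL kg−1 with test compound or vehicle from day 1 to day 9. On day 2 they received washed sheep red blood cells i.p. (2 × 10⁹ cells). Spleens were collected on day 9, 3 h after the last dose. Germinal centre B cells (CD3−CD19+B220+CD38lowGL7+CD95+) were enumerated by flow cytometry, with 8–20 mice per group.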
# [11] = tested on: B cells in whole blood of dosed healthy individuals; assay: Phase 1; type: in vivo, human
# Summary of the method: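 Heparinised whole blood from trial participants (test compound or placebo, BID) was stimulated with 0.1 μg mL−1 dextran-conjugated anti-IgD (IA6-2) for 18–24 h at 37°C/5% CO2. Samples were stained for CD19 and CD69, RBC-lysed and fixed. CD69 on CD19+, CD27− and CD27+ B cells was standardised with MESF beads. Inhibition was calculated relative to pre-dose samples.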
# BTK = BTK (Mus musculus, UniProt P35991); assay: in vivo
# [12] = Homo sapiens, B-cell, read-out: average (± SD) CD69 inhibition at 24 h post-last dose
# [13] = Homo sapiens, B-cell, read-out: pre-dose average CD69 inhibition in naïve B cells
# Chain of BTK (P35991 whole entry): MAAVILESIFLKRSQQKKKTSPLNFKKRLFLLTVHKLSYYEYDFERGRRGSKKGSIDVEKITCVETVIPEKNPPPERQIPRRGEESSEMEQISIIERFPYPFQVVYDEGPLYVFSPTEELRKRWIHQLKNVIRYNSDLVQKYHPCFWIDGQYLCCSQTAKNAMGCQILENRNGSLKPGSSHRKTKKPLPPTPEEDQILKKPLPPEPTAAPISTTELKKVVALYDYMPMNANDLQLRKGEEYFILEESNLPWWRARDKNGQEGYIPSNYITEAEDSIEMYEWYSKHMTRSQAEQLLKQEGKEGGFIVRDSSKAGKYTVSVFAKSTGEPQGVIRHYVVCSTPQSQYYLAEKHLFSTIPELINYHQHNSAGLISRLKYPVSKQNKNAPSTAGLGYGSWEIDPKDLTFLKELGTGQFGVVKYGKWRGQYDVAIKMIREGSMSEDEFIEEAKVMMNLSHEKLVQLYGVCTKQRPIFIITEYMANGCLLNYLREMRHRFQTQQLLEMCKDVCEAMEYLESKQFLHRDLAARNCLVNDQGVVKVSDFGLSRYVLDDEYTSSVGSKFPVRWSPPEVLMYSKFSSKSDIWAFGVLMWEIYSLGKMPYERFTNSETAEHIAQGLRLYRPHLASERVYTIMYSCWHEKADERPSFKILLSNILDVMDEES
IC50 [1] [µM],IC50 [3] [µM],IC50 [4] [µM],IC50 [8] [µM],frequency of total splenic B cells [10],IC50 (BTK) [µM],Compound,IC50 [2] [µM],inhibition of CD4+ or CD8+ T-cell activation (CD69) [5],"inhibition of T cell-dependent, antigen-independent B-cell activation (CD69) [6]",effect on B-cell proliferative responses (purified human B cells),IC50 [7] [µM],ED50 for NP-specific IgM antibody titres [9] [mg/kg],"inhibition of CD69 upregulation in naïve B cells ([11]; 50 mg BID, 1 and 2 h post-dosing)","inhibition at 50 mg [11, 12] [%]","inhibition at 150 mg [11, 12] [%]","inhibition at 300 mg [11, 12] [%]","inhibition at 150 mg [11, 13] [%]","inhibition at 300 mg [11, 13] [%]"
3.5,–,–,–,–,–,Cc1cc(-c2ccnc(Nc3cnn(C)c3)n2)ccc1CNC(=O)N1CC(OC(C)C)C1 [BIIB068],–,–,–,–,–,–,–,–,–,–,–,–
–,0.016 ± 0.011,0.04 ± 0.024,0.106,unchanged,0.0031,Cn1cc(Nc2nccc(-c3ccc4c(c3)CN(C3COC3)CC[C@H]4NC(=O)c3cn(C(C)(C)C)nn3)n2)cn1 [BIIB091],0.0054 ± 0.0005,did not inhibit,did not inhibit,potently blocked,0.022 ± 0.008,1.95,complete,-5.8,19,-2.8,≥ 90,≥ 90
